The nature of series [1]: Cytotoxicity against human KLM1 cells grown in nutrient-rich medium after 24 hrs by WST8 assay. The series is classed as cell-based. The note with it: klm1, 24 h. In a few lines:
(§1)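 Cells seeded at 2 × 10^4/well and grown 24 h in fresh DMEM or RPMI-1640 at 37 °C, 5% CO2. After a PBS wash, the medium was replaced with serially diluted samples in DMEM (nutrient-rich) or NDM. After 24 h, DMEM with 10% WST-8 solution was added. A450 was read after 3 h. Viability (%) was taken from the mean of three wells, blank-corrected against the control. PC50 is 50% kill in NDM without toxicity in DMEM.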
(In general: Formazan colour is commonly taken as a measure of viable cells.)

Series [2] concerns PSN1. The series can be described thus: Cytotoxicity against human PSN1 cells grown in nutrient-deprived medium after 24 hrs by WST8 assay. In kind it is functional. In a few lines: as §1
The subject of series [3] is MIA PaCa-2. The experiment in a line: Cytotoxicity against human MIAPaCa2 cells grown in nutrient-rich medium after 24 hrs by WST8 assay. The series is classed as cell-based. The note with it: mia paca-2, 24 h. In a few lines:
as §1

The test system of series [4] is MIA PaCa-2. The experiment in a line: Cytotoxicity against human MIAPaCa2 cells grown in nutrient-deprived medium after 24 hrs by WST8 assay. The series is classed as functional. Summed up: as §1
Series [5] relates to PANC-1. The series can be described thus: Cytotoxicity against human PANC1 cells grown in nutrient-rich medium after 24 hrs by WST8 assay. The series is classed as cell-based. The settings on record: panc-1, 24 h. Summed up:
as §1

For series [6], the system named is PANC-1. The experiment in a line: Cytotoxicity against human PANC1 cells grown in nutrient-deprived medium after 24 hrs by WST8 assay. In kind it is functional. In a few lines:
as §1

The nature of series [7]: (§2) Cytotoxicity against human KLM1 cells grown in nutrient-deprived medium after 24 hrs by WST8 assay. In kind it is functional. In a few lines:
as §1

Series [8] deals with PSN1. The series can be described thus: Cytotoxicity against human PSN1 cells grown in nutrient-rich medium after 24 hrs by WST8 assay. The series is classed as cell-based. The settings on record: psn1, 24 h. In a few lines:
as §1

For series [9], the system named is PANC-1. The series can be described thus: Induction of morphological changes in human PANC1 cells assessed as rounding of cells at 25 uM after 24 hrs by inverted-phase contrast microscopic analysis. The series is classed as functional, cell-based. In a few lines: (§3)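 Cells (1 × 10^6) were seeded in 60 mm dishes and attached over 24 h in a humidified CO2 incubator. They were washed twice with PBS and treated at 25 μM in DMEM or NDM, alongside controls. After 24 h, cells were viewed by phase-contrast on an inverted microscope with a 40× objective and photographed.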

For series [10], the system named is PANC-1. The experiment in a line: Induction of morphological changes in human PANC1 cells assessed as loss of cellular content at 25 uM after 24 hrs by inverted-phase contrast microscopic analysis. In kind it is functional, cell-based. In a few lines: as §3
In series [11] the test system is PANC-1. The experiment in a line: Induction of morphological changes in human PANC1 cells assessed as plasma membrane rupture at 25 uM after 24 hrs by inverted-phase contrast microscopic analysis. The series is classed as functional, cell-based. Summed up: as §3
For series [12], the system named is KLM1. The description is as §2. In kind it is functional. Summed up:
as §1

The source of these data is ChEMBL document CHEMBL2062391, “Antiausterity agents from Uvaria dac and their preferential cytotoxic activity against human pancreatic cancer cell lines in a nutrient-deprived condition” (J Nat Prod, 2012).

SMILES strings stand for the structures. Calls of active or inactive are those of the source. The rule behind the calls is not given here.

Turning to `COc1cc(C[C@H]2C(=O)OC[C@@H]2Cc2ccc(OC)c(OC)c2)ccc1O` [ARCTIGENIN], the Activity entry in [1], in [3], in series [5] and in series [8] was “Non-toxic” each time. Moreover, the PC50 in series [2] was 1.9 µM; in series [4], 0.67 µM; in [6] it was 1.7 µM; in series [7] it was 1.5 µM.

Take `O=C(OC[C@@]1(O)C(=O)C=C[C@H]2[C@@H]1[C@H]1C=C[C@@H]2C(=O)[C@]1(O)COC(=O)c1ccccc1)c1ccccc1`: the Activity result in series [1] was “Non-toxic”; in [2], “Dose-dependent effect”; in series [3], “Non-toxic”; in [4] it was “Dose-dependent effect”; in [5] it was “Non-toxic”; in series [6] it was “Dose-dependent effect”. For the same compound, the Activity entry was “Dose-dependent effect” in series [12] and “Non-toxic” in series [8]. Besides, the PC50 in series [2] is 32.6 µM; in [4] it was 17.5 µM; in [6], 14.5 µM; in [7], 32.7 µM. For the same compound, the outcome in [9], in [10] and in [11] was Active.

In the case of `COc1ccccc1COC(=O)c1ccccc1`, the Activity result in series [1], in series [3], in [5] and in series [8] was “Non-toxic” throughout. Besides, the PC50 in series [2] is 185 µM; in series [4] it was 131 µM; in series [6], 137 µM; in [7] it was over 200 µM.

Regarding `C/C(=C\COC(=O)c1ccccc1)COC(=O)c1ccccc1` [UVARIDACANE A], the Activity result in series [1], in series [3], in series [5] and in series [8] was “Non-toxic” each time. The PC50 in [2] was found to be 96.5 µM; in [4], 56.3 µM; in series [6], 72.3 µM; in series [7] it was 122 µM.

For the compound `CC(=O)O[C@H]1C(COC(=O)c2ccccc2)=C[C@@H](O)[C@@H](O)[C@H]1OC(=O)c1ccccc1` [UVARIDACOL A], the Activity entry in series [1], in series [3], in [5] and in series [8] was “Non-toxic” each time. Besides, the PC50 in series [2] stood at 173 µM; in series [4], 192 µM; in series [6], 102 µM; in series [7], 83 µM.

Take `CO[C@@H]1C=C(COC(=O)c2ccccc2)[C@H](OC(C)=O)[C@H](OC(=O)c2ccccc2)[C@@H]1O` [UVARIDACOL B]: the Activity result in series [1], in [3], in [5] and in series [8] was “Non-toxic” throughout. The PC50 in [2] was 158 µM; in series [4], 147 µM; in series [6], 69.8 µM; in series [7], over 200 µM.

As to `O=C(OCC1=C[C@H](O)[C@H](O)[C@@H](OC(=O)c2ccccc2)[C@@H]1O)c1ccccc1` [UVARIDACOL C], the Activity result in series [1], in [3], in [5] and in series [8] was “Non-toxic” each time. Besides, the PC50 worked out at 152 µM in series [2], 115 µM in [4] and 72.9 µM in series [6].

Take `CC(=O)O[C@@H]1C(COC(=O)c2ccccc2)=C[C@H]2O[C@H]2[C@H]1OC(=O)c1ccccc1` [UVARIDAPOXIDE A]: the Activity result in series [1], in [3], in [5] and in series [8] was “Non-toxic” throughout. The PC50 in series [2] was 80.1 µM; in [4], 100 µM; in series [6] it was 112 µM; in series [7], 159 µM.

As for `Nc1ccn([C@@H]2O[C@H](CO)[C@@H](O)C2(F)F)c(=O)n1` [GEMCITABINE], the Activity entry in series [1], in [3], in [5] and in series [8] was “Non-toxic” each time. In addition, the PC50 in series [2], in series [4], in [6] and in [7] was over 200 µM each time.

For `C/C(=C\COC(=O)/C=C/c1ccccc1)COC(=O)c1ccccc1` [UVARIDACANE B], the Activity result in series [1], in series [3], in [5] and in series [8] was “Non-toxic” in each case. Besides, the PC50 in series [2] is 143 µM; in series [4], 57.8 µM; in series [6], 134 µM; in series [7] it was over 200 µM.
